Screens: PubChem, several laboratories
Hits are enriched below; roughly 4% of the tested compounds scored in any of these assays.
PHOSPHO1 block – PubChem AID 1565; Phosphoethanolamine/phosphocholine phosphatase (Homo sapiens), Q8TCT1; recombinant PHOSPHO1, absorbance phosphatase assay; 1.1% of 290,000 active; inhibition, % at 13.3 µM; in the data active = inhibition above about 60%
Target sequence (Q8TCT1 whole entry, looked up): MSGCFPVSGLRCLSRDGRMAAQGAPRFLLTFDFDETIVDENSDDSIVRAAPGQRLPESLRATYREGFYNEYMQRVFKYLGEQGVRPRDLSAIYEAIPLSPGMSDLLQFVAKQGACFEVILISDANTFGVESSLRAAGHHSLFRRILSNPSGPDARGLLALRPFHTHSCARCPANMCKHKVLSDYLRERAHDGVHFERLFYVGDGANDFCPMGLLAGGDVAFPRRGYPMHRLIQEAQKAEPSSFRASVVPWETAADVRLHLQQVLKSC
KCNQ1 inh – inhibitors of human KCNQ1 channel, primary screen, cell-based, thallium flux, high-throughput; CHO-K1 KCNQ1, FluxOR thallium flux fluorescence; active compounds read high; B-score at 10 µM; Potassium voltage-gated channel subfamily KQT member 1 (Homo sapiens), P51787; 1.3% of 310,000 active;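 active = compounds whose thallium flux B-score, printed positive for inhibition, exceeds three library SD while starting fluorescence stays within three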;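 also: channel opened by potassium depolarization with thallium stimulus after 20 min compound exposure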
KCNQ1 pot – potentiators or activators of KCNQ1 channel, primary screen, cell-based, thallium flux, high-throughput. Potassium voltage-gated channel subfamily KQT member 1 (Homo sapiens), P51787. 0.35% of 310,000 active. B-score at 10 µM. AID 2648, 2010. CHO-K1 KCNQ1, thallium flux FluxOR fluorescence; active compounds read high;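 active = fluorescence ratio B-score, a plate-corrected score, at least three library SD, with initial intensity B-score within 5 SD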
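Assay system: stable KCNQ1 CHO-K1 line; medium: assay buffer, equal DMSO in all wells; timing: 90 min dye loading and 20 min compound exposure, both at room temperature; technique: kinetic FluxOR thallium fluorescence, 10-s 1-Hz baseline, 110-s post-stimulus read; read-out basis: B score of baseline-normalized fluorescence ratio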
hERG protect – hERG rescue from dofetilide block, primary screen, cell-based, CHO-hERG, FluxOR thallium flux, dofetilide IC70 | dofetilide IC70 present | activation (rescue from dofetilide block), less the hit threshold, % at 10 µM | 0.51% of 310,000 active;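 active = activation above the mean of controls blocked by dofetilide plus 5 SD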;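 also: thallium influx through hERG after potassium depolarization seen as dye fluorescence rise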
KCNK3 block – human KCNK3 channel inhibitors, primary screen, CHO cells, FluxOR thallium flux, B-score; Potassium channel subfamily K member 3 (Homo sapiens), O14649; FluxOR fluorescence; active compounds read low; B-score at 10 µM; 0.84% of 340,000 active; AID 602410, 2012;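 active = B-score under library mean minus 4 SD, starting fluorescence ratio at most library mean plus 5 SD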;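 also: more negative B-score means stronger inhibition of thallium flux through KCNK3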
KCNK9 inh – KCNK9 potassium channel inhibitors, primary screen, HEK293 cells, thallium flux; B-score at 10 µM; 1.2% of 310,000 active; FluxOR thallium flux fluorescence; active compounds read low; AID 488922, 2010; Potassium channel subfamily K member 9 (Homo sapiens), Q9NPC2;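 active = ratio B-score over 3 SD below the library mean, with starting fluorescence within 5 SD of its mean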;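 also: negative B-score means less thallium flux so channel inhibition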
Target sequence (Q9NPC2 whole entry, looked up): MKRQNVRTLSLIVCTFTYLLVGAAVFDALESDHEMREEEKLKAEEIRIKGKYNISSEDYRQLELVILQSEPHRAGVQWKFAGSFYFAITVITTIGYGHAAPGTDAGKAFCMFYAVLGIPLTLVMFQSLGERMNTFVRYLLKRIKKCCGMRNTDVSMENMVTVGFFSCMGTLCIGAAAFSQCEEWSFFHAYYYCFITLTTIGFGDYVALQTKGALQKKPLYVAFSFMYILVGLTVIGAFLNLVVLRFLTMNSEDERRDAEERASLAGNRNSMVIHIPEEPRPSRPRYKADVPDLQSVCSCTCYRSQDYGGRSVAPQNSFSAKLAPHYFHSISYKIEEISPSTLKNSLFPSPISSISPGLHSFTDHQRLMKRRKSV
KCNK9 inh conf – KCNK9 potassium channel inhibitors, confirmation, HEK293 cells, thallium flux, duplicate; shares compounds with KCNK9 inh; FluxOR thallium flux fluorescence; inhibition, % at 10 µM; 43% of 4,900 active; AID 492992, 2010;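 active = thallium signal inhibited by more than 5 SD of the compound-free buffer control wells, on both duplicate plates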;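 also: 0% = assay buffer control wells without compound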
Kir2-1 spec – mouse Kir2.1 channel inhibition, confirmation, selectivity assay for KCNK9 modulator project, cell-based, HEK293, thallium flux | inhibition, % at 10 µM | 4% of 4,900 active | Kir2.1 cells, FluxOR thallium flux fluorescence | shares compounds with KCNK9 inh;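 active = thallium signal drop more than 5 SD beyond the mean of the no-compound control wells, seen in both duplicate plates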;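 also: signal is fluorescence rise after thallium addition divided by baseline fluorescence; plate controls were assay buffer only for no effect and full block by chlorpromazine control for full effect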
KCNK9 uninduced – thallium flux in non-induced HEK293 cells, confirmation, counter-screen for KCNK9 inhibitor project, cell-based, second counter screen, non-induced KCNK9-HEK293; shares compounds with KCNK9 inh; FluxOR thallium flux; inhibition, % at 10 µM; 40% of 4,900 active; AID 492997, 2010;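 active = thallium signal drop beyond 5 SD of the untreated control mean, on both duplicate plates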;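 also: plate controls were buffer only IC0 wells for no effect and SID17386958 at its maximal inhibitory level for full effect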
Numbers without * were called inactive; i = inactive; · = not tested or not shown.

SMILES	PHOSPHO1 block	KCNQ1 inh	KCNQ1 pot	hERG protect	KCNK3 block	KCNK9 inh	KCNK9 inh conf	Kir2-1 spec	KCNK9 uninduced
CCCCOC(=O)Cn1c(-c2ccccc2)nc2ccccc2c1=O	-5	i	i	-7	i	-11*	56%*	i	52%*
Cc1cc(C(=O)Nc2ccc(OCc3ccccc3)cc2)c(C)o1	47	i	i	-12	i	i	·	·	·
O=c1c2c(ncn2C2CCCC2)n(Cc2ccccc2)c(=O)n1CCOc1ccc(Br)cc1	-4	i	i	-9	i	i	i	i	i
COC(=O)CNc1nc(Cl)nc(Nc2ccc(Cl)cc2)n1	42	i	i	-1	i	i	·	·	·
O=C(CSCc1ccc(Cl)cc1)Nc1ccc(S(=O)(=O)N2CCCCCC2)cc1	-14	i	i	-9	i	i	i	i	i
Cc1ccc(SCCC(=O)NCCSCc2ccccc2C)cc1	21	i	i	-8	i	i	i	i	i
O=C(Nc1cccc(Cl)c1)C1C2CCC3C(CCC21)C3(Cl)Cl (configuration not stated)	-9	i	i	-15	i	i	i	i	i
O=C(c1cc(COc2ccc(F)cc2F)on1)N1CC[C@@H]2CCCC[C@H]2C1	23	i	i	-13	i	i	i	i	i
Cc1cccc(C(=O)Nc2ccccc2C(=O)OCC(=O)Nc2ccc(C#N)cc2)c1	-14	i	i	-15	i	-9.3*	32%*	i	28%*
COc1ccc(-c2nc(CS(=O)CC(=O)NCCCN3CCCC(C)C3)c(C)o2)cc1OC (configuration not stated)	58	i	i	-3	i	i	·	·	·
CCCCOc1ccc(C(=O)OC2CC(C)N(C)CC2C)cc1 (configuration not stated)	0	i	i	-16	i	i	·	·	·
COc1ccc(NS(=O)(=O)c2ccc3oc(SCc4ccc(F)cc4)nc3c2)cc1	-8	i	i	-8	i	i	i	i	i
COc1ccc(C2CC(c3ccc(Br)cc3)=NN2C(=O)CN2CCCC2)cc1 (configuration not stated)	24	i	i	-20	i	i	·	·	·
CC(C)CC(=O)Nc1ccc2nn(-c3ccccc3)nc2c1	16	i	i	-4	i	i	·	·	·
Cc1cccn2c(=O)c(/C=C(\C#N)C(=O)NCc3ccco3)c(N3CCCCCC3)nc12	2	i	i	-5	i	i	i	i	i
CC(=O)C(Sc1ccc2nnc(-c3ccc(C)cc3)n2n1)C(C)=O	-2	i	i	-8	i	i	·	·	·
COc1cc(C)c(C(=O)Oc2cc(C)c(C(=O)O)c(O)c2C)c(OC)c1C	12	i	i	-9	i	i	i	i	i
O=C(c1cc(COc2ccc(F)cc2F)on1)N1CCCC(c2ccccc2)C1 (configuration not stated)	60*	i	i	-8	i	i	i	i	36%*
Cn1c(=O)c2c(SCc3ccccn3)nc(CC(C)(C)C)nc2n(C)c1=O	22	i	i	-19	i	i	i	i	i
CCC(C)N(C(=O)Cn1nnc2ccccc21)C(C(=O)Nc1ccc(F)cc1)c1cccc(OC)c1 (configuration not stated)	28	i	i	-4	i	-9.2*	36%*	i	i
CC(C)c1ccc(NC2CCCN(C(=O)c3cccc(N4CCNC4=O)c3)C2)cc1 (configuration not stated)	24	i	i	-5	i	i	·	·	·
O=C(c1ccc(Cl)c(S(=O)(=O)N2CCCCCC2)c1)N1CCN(c2ccccn2)CC1	14	i	i	-13	i	i	i	i	i
CCOC(=O)c1cccc(COC(=O)c2cccc(-c3nnc(-c4ccccc4)o3)c2)c1	1	i	i	-17	i	-19*	68%*	i	24%*
CCC(C)(C)NC(=O)C(OC(=O)c1ccco1)c1ccc(OC)cc1 (configuration not stated)	49	i	i	-5	i	i	·	·	·
CCCNC(=O)c1ccc(CN2CCOCC2)cc1	41	i	i	-7	i	i	·	·	·
SMILES	PHOSPHO1 block	KCNQ1 inh	KCNQ1 pot	hERG protect	KCNK3 block	KCNK9 inh	KCNK9 inh conf	Kir2-1 spec	KCNK9 uninduced
O=c1[nH]c(NNC(=S)NC2CCCCC2)nc2c1C1(CCCC1)Cc1ccccc1-2	-12	6*	i	-14	i	i	i	i	i
C#Cc1ccc([C@H]2C=C(C(=O)NCc3ccccc3)O[C@@H](OCc3ccc(CO)cc3)C2)cc1	·	i	i	-7	i	i	i	i	i
C/C(=N\N1CCN(c2ccc(Cl)cc2)CC1)c1cccc([N+](=O)[O-])c1	18	i	i	-1	i	-11*	44%*	i	30%*
Cc1ccc(NC(=O)[C@@H](C)NC(=O)[C@@H]2Cc3ccccc3CN2)cc1	-25	i	i	-10	i	i	·	·	·
CC1c2cc3c(cc2CCN1C(=O)c1ccc(Cl)cc1)OCCCO3 (configuration not stated)	23	i	i	-7	i	-9.9*	56%*	i	29%*
CCN(CC)CC(=O)Nc1sc(C)cc1C(=O)c1ccccc1	22	i	i	-6	i	i	·	·	·
CCCCN(C(=O)Cc1ccc(S(=O)(=O)N2CCOCC2)s1)c1ccccc1	·	i	i	-7	i	i	i	i	i
O=C(Nc1nc(-c2ccccc2)nc2ccccc12)c1ccc(F)cc1	-20	i	i	-12	i	-8.4*	30%*	i	i
Cc1ccc(CN2CCSc3ccc(C(=O)NC4CCN(Cc5ccccc5)CC4)cc32)cc1	16	7*	i	-22	i	i	i	i	i
COc1ccc2c(c1)c(C(C)=O)c(C)n2C	32	i	i	-4	i	i	·	·	·
